According to PMC10189352 (Molecular Therapy. Nucleic Acids, 2023):

Assays:
MYC = experiment: Western blot of MYC protein in murine AML cells; assay type: cell-based; conditions: murine MLL-AF9, Nras^G12D AML cells, 6 h, RVX-208 1 μM, OTX-015 1 μM, candidates 10 μM
How it was run: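 Whole-cell lysates were prepared after the 6 h treatment and probed for MYC by western blot. DMSO-treated cells were the vehicle control.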

Hexim1 mRNA = experiment: RT-qPCR of Hexim1 in murine AML cells; assay type: cell-based; conditions: 6 h treatment
[1] = tested on: BRD4 occupancy at e1-e5 Myc enhancers; experiment: BRD4 ChIP-qPCR at Myc enhancers in murine AML cells; assay type: cell-based
[2] = tested on: murine AML cells (MLL-AF9; Nras^G12D); experiment: RNA-seq and GSEA in murine AML cells; assay type: cell-based; conditions: RNA-seq; for mRNA levels of JQ1-rapid target genes (n = 50): relative to DMSO
c-Kit surface expression = experiment: Flow cytometric analysis of c-Kit in murine AML cells; assay type: cell-based; conditions: 48 h, flow cytometry
[3] = tested on: MLL-AF9;Nras^G12D AML cells; experiment: Propidium iodide staining of murine AML cells; assay type: cell-based; conditions: 48 h (Figure 3D)
human AML cells = experiment: Methylcellulose-based colony formation of human AML cells; assay type: cell-based; conditions: semi-solid methylcellulose (Figure 3E)
[4] = tested on: human leukemia cell lines; experiment: Proliferation assay of human leukemia cell lines; assay type: cell-based; conditions: 48 h, normalized to DMSO-treated cells
How it was run: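 Human leukemia cell lines were grown with test compound. Proliferation rate was normalised to DMSO-treated cells; n = 3, mean ± SEM.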

[5] = tested on: murine AML cells expressing Myc cDNA; experiment: Ectopic Myc cDNA expression rescue in murine AML cells; assay type: cell-based; conditions: murine AML cells transduced with Myc cDNA MSCV retrovirus
AsPC-1 cells = experiment: Colony formation of adherent cancer cells; assay type: cell-based, human; conditions: dose-dependent; after 5 days of treatment
SW-480 cells = experiment: Colony formation of adherent cancer cells; assay type: cell-based, human; conditions: dose-dependent; after 5 days of treatment
PDA organoids = experiment: PDA organoid growth; assay type: cell-based, mouse; conditions: 24, 48, and 72 h, light microscopy; CellTiter Glo-3D
How it was run: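 PDA organoids were treated with test compound or DMSO and imaged by light microscopy at 24, 48 and 72 h. Growth was quantified with CellTiter-Glo 3D. Data are shown as mean ± SEM, and p-values came from Student's t test.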

BRD4 chromatin occupancy = experiment: BRD4 ChIP-seq in murine AML cells; assay type: cell-based; conditions: regions enriched with H3K27ac
[6] = tested on: RNA polymerase II chromatin occupancy; experiment: RNA Pol II ChIP-seq in murine AML cells; assay type: cell-based; conditions: BRD4-occupied sites
[7] = tested on: BD2 vs BD1 of BET proteins; conditions: approximately; cited from earlier work

| SMILES | MYC protein expression (MYC) | increase of Hexim1 mRNA expression (Hexim1 mRNA) [fold] | BRD4 occupancy at e1-e5 Myc enhancers [1] | LSC signature genes (GSEA) [2] | mRNA levels of JQ1-rapid target genes (n = 50) [2] | expression of genes close to the BBC1115-sensitive 330 regions (GSEA) ([2]; vs DMSO) | c-Kit surface expression (c-Kit surface expression) | proliferation of leukemia cells [3] | ability to form colonies on methylcellulose (human AML cells) | anti-proliferative activity in K562, NOMO-1, JURKAT, and HL-60 [4] | anti-proliferative activity in MV4-11, KASUMI-1, MOLM-13, and THP-1 [4] | effect of ectopic Myc expression on drug sensitivity [5] | clonogenic growth of AsPC-1 cells (AsPC-1 cells) | clonogenic growth of SW-480 cells (SW-480 cells) | PDA organoid growth (PDA organoids) | BRD4 chromatin occupancy (ChIP-seq) (BRD4 chromatin occupancy) | RNA Pol II chromatin binding (ChIP-seq) [6] | stronger binding affinity toward BD2 than BD1 [7] |
| --- | --- | --- | --- | --- | --- | --- | --- | --- | --- | --- | --- | --- | --- | --- | --- | --- | --- | --- |
| Cc1sc2c(c1C)C(c1ccc(Cl)cc1)=N[C@@H](CC(=O)Nc1ccc(O)cc1)c1nnc(C)n1-2 [OTX-015, birabresib] | downregulated MYC protein levels | > 20 | impaired the occupancy of BRD4 at the e1-e5 Myc enhancers | significantly suppressed the LSC signature genes | strongly downregulated all JQ1-rapid targets | significantly downregulated | downregulated c-Kit | inhibited the proliferation of leukemia cells | substantially suppressed | minimal sensitivity | broad growth-suppressive effect | ectopic Myc expression conferred resistance | markedly inhibit clonogenic growth | markedly inhibit clonogenic growth | attenuated PDA organoid growth | – | – | – |
| COc1cc(OC)c2c(=O)[nH]c(-c3cc(C)c(OCCO)c(C)c3)nc2c1 [RVX-208, apabetalone] | only modestly affected MYC protein expression | – | negligible effect on the BRD4 occupancy at e1-e5 | insignificant | downregulated some but not all JQ1-rapid targets | – | – | – | – | – | – | – | – | – | but not RVX-208, attenuated PDA organoid growth | negligible | negligible | 10- to 100 fold |
